{
  "source": "ChEMBL document CHEMBL3593173",
  "about": "“Discovery of novel N-(5-(tert-butyl)isoxazol-3-yl)-N'-phenylurea analogs as potent FLT3 inhibitors and evaluation of their activity against acute myeloid leukemia in vitro and in vivo” (Bioorg Med Chem, 2015)",
  "key": {"MV4-11": {"system": "MV4-11", "experiment": "Cytotoxicity against human MV4-11 cells incubated for 72 hrs by MTT assay", "type": "functional, cell-based", "settings": "MV4-11, 72 h", "method_in_brief": "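Leukemia cells were grown with 10% FBS at 37 °C in 5% CO₂; MV4-11 was kept in IMDM. Cells were seeded at 1–4 × 10⁴ per well, and an equal volume of medium containing increasing inhibitor concentrations was added. MTT was added for 2–4 h, formazan was dissolved in DMSO, and OD was read at 570 nm to derive IC50.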"}, "[1]": {"experiment": "Solubility in EtOH solution", "type": "physicochemical"}, "[2]": {"experiment": "Solubility in MeOH solution", "type": "physicochemical"}, "[3]": {"experiment": "Solubility in PBS solution", "type": "physicochemical"}, "[4]": {"experiment": "Solubility in water", "type": "physicochemical"}},
  "data": [
    {"compound": "CC(C)(C)c1cc(NC(=O)Nc2ccc(-c3cc4ccccc4s3)cc2)no1", "values": [
      {"measurement": "IC50", "setting": "MV4-11", "result": "> 900", "unit": "nM"}
    ]},
    {"compound": "CC(C)(C)c1cc(NC(=O)Nc2ccc(-c3cn4cc(F)ccc4n3)cc2)no1", "values": [
      {"measurement": "IC50", "setting": "MV4-11", "result": 20.9, "unit": "nM"}
    ]},
    {"compound": "CC(C)(C)c1cc(NC(=O)Nc2ccc(-c3cn4ccccc4n3)cc2)no1", "values": [
      {"measurement": "solubility", "setting": "[1]", "result": 4070, "unit": "µg/mL"},
      {"measurement": "solubility", "setting": "[2]", "result": 5280, "unit": "µg/mL"},
      {"measurement": "IC50", "setting": "MV4-11", "result": 3.09, "unit": "nM"}
    ]},
    {"compound": "CC(C)(C)c1cc(NC(=O)Nc2ccc(-c3cn4cccc(Cl)c4n3)cc2)no1", "values": [
      {"measurement": "IC50", "setting": "MV4-11", "result": 353, "unit": "nM"}
    ]},
    {"compound": "Cc1cccn2cc(-c3ccc(NC(=O)Nc4cc(C(C)(C)C)on4)cc3)nc12", "values": [
      {"measurement": "IC50", "setting": "MV4-11", "result": 248, "unit": "nM"}
    ]},
    {"compound": "CC(C)(C)c1cc(NC(=O)Nc2ccc(-c3cn4cc(Br)ccc4n3)cc2)no1", "values": [
      {"measurement": "IC50", "setting": "MV4-11", "result": 44.5, "unit": "nM"}
    ]},
    {"compound": "C#Cc1ccn2cc(-c3ccc(NC(=O)Nc4cc(C(C)(C)C)on4)cc3)nc2c1", "values": [
      {"measurement": "solubility", "setting": "[1]", "result": 4100, "unit": "µg/mL"},
      {"measurement": "solubility", "setting": "[2]", "result": 5840, "unit": "µg/mL"},
      {"measurement": "IC50", "setting": "MV4-11", "result": 3.46, "unit": "nM"},
      {"measurement": "solubility", "setting": "[3]", "result": 10.2, "unit": "µg/mL"},
      {"measurement": "solubility", "setting": "[4]", "result": 26.7, "unit": "µg/mL"}
    ]}
  ]
}
